Experimental data as given in ChEMBL document CHEMBL1828509, “Synthesis, pharmacological evaluation and docking studies of coumarin derivatives” (2011).

Tests used:
Type in all cases: functional
Bacillus subtilis [1] = test: Antimicrobial activity against Bacillus subtilis MTCC 1789 at 10 ug/ml; conditions: read-out: IZ
Aspergillus niger [2] = test: Antifungal activity against Aspergillus niger MTCC 282 at 10 ug/ml; conditions: read-out: IZ
Mus musculus = test: Analgesic activity in mouse assessed as inhibition of acetic acid-induced writhing administered 30 mins before acetic acid challenge measured after 30 mins relative to control; parameters: concentration or dose not given beside the values
Method in brief: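 Groups of six mice (20–30 g, both sexes, pregnant females excluded) dosed with test compound; 30 min later 0.25 ml/mouse of 0.5% acetic acid given i.p. Writhes counted over the next 30 min. Mean writhes per group ± SE; percent decrease versus untreated control mice.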

Escherichia coli [3] = test: Antimicrobial activity against Escherichia coli MTCC 4315 at 25 ug/ml; conditions: read-out: IZ
Rattus norvegicus [4] = test: Antiinflammatory activity in Wistar albino rat assessed as inhibition of carrageenan-induced paw edema at 20 mg/kg, po administered 30 mins before carrageenan challenge measured after 2 hrs by plethysmograph
Method in brief: (§1)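 Male Wistar albino rats (150–200 g), six per group, dosed orally with 20 mg/kg suspension; control got 0.1 ml of 1% gum acacia suspension orally. After 30 min, 0.1 ml of 1% carrageenan in normal saline injected sub-plantar into the right hind paw. Paw volume measured by plethysmograph at 0, 1, 2, 3 and 4 h; percent edema inhibition versus control at matching time.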

Candida albicans [5] = test: Antifungal activity against Candida albicans MTCC 183 at 50 ug/ml; conditions: read-out: IZ
Rattus norvegicus [6] = test: Antiinflammatory activity in Wistar albino rat assessed as inhibition of carrageenan-induced paw edema at 20 mg/kg, po administered 30 mins before carrageenan challenge measured after 1 hr by plethysmograph; method in brief: as §1
Candida albicans [7] = test: Antifungal activity against Candida albicans MTCC 183 at 25 ug/ml; conditions: read-out: IZ
Escherichia coli [8] = test: Antimicrobial activity against Escherichia coli MTCC 4315 at 50 ug/ml; conditions: read-out: IZ
Candida albicans [9] = test: Antifungal activity against Candida albicans MTCC 183 at 10 ug/ml; conditions: read-out: IZ
Bacillus subtilis [10] = test: Antimicrobial activity against Bacillus subtilis MTCC 1789 at 50 ug/ml; conditions: read-out: IZ
Aspergillus niger [11] = test: Antifungal activity against Aspergillus niger MTCC 282 at 25 ug/ml; conditions: read-out: IZ
Rattus norvegicus [12] = test: Antiinflammatory activity in Wistar albino rat assessed as inhibition of carrageenan-induced paw edema at 20 mg/kg, po administered 30 mins before carrageenan challenge measured after 4 hrs by plethysmograph; method in brief: as §1
Rattus norvegicus [13] = test: Antiinflammatory activity in Wistar albino rat assessed as inhibition of carrageenan-induced paw edema at 20 mg/kg, po administered 30 mins before carrageenan challenge measured after 3 hrs by plethysmograph; method in brief: as §1
Bacillus subtilis [14] = test: Antimicrobial activity against Bacillus subtilis MTCC 1789 at 25 ug/ml; conditions: read-out: IZ
Escherichia coli [15] = test: Antimicrobial activity against Escherichia coli MTCC 4315 at 10 ug/ml; conditions: read-out: IZ
Aspergillus niger [16] = test: Antifungal activity against Aspergillus niger MTCC 282 at 50 ug/ml; conditions: read-out: IZ

Row | SMILES | zone of inhibition at 10 µg/mL (Bacillus subtilis [1]) | zone of inhibition at 10 µg/mL (Aspergillus niger [2]) | Activity (Mus musculus) | zone of inhibition at 25 µg/mL (Escherichia coli [3]) | inhibition in vivo at 20 mg/kg (Rattus norvegicus [4]) | zone of inhibition at 50 µg/mL (Candida albicans [5]) | inhibition in vivo at 20 mg/kg (Rattus norvegicus [6]) | zone of inhibition at 25 µg/mL (Candida albicans [7]) | zone of inhibition at 50 µg/mL (Escherichia coli [8]) | zone of inhibition at 10 µg/mL (Candida albicans [9]) | zone of inhibition at 50 µg/mL (Bacillus subtilis [10]) | zone of inhibition at 25 µg/mL (Aspergillus niger [11]) | inhibition in vivo at 20 mg/kg (Rattus norvegicus [12]) | inhibition in vivo at 20 mg/kg (Rattus norvegicus [13]) | zone of inhibition at 25 µg/mL (Bacillus subtilis [14]) | zone of inhibition at 10 µg/mL (Escherichia coli [15]) | zone of inhibition at 50 µg/mL (Aspergillus niger [16])
1 | Cc1cc(=O)oc2cc(OC(=O)CNN3C=NNC3)ccc12 | 12.5 mm | 11.2 mm | 37% | 14.1 mm | 42.3% | 15.4 mm | 42.8% | 13.4 mm | 16.2 mm | 12.4 mm | 18.1 mm | 13.6 mm | 22.2% | 27.6% | 14.3 mm |  | 
2 | COc1ccc(NCC(=O)Oc2ccc3c(C)cc(=O)oc3c2)cc1 | 11.2 mm |  | 17% | 11.2 mm | 33.3% | 13.2 mm | 30.3% | 12.4 mm |  | 10.2 mm | 14.4 mm | 13.2 mm | 28.8% | 37.2% | 13.3 mm | 10.5 mm | 14.1 mm
3 | Cc1ccccc1NCC(=O)Oc1ccc2c(C)cc(=O)oc2c1 |  | 10.6 mm | 23% | 10.5 mm | 15.3% | 12.2 mm | 12.5% |  |  |  | 11.6 mm | 12.4 mm | 19.4% | 17% |  |  | 13.1 mm
4 | COC1=CC(=O)C[C@@H](C)[C@]12Oc1c(Cl)c(OC)cc(OC)c1C2=O [GRISEOFULVIN] |  |  |  |  |  | 18.2 mm |  | 14.2 mm |  | 12.6 mm |  |  |  |  |  |  | 
5 | Cc1ccc(NCC(=O)Oc2ccc3c(C)cc(=O)oc3c2)cc1 |  |  | 28% | 13 mm | 20.5% | 12.4 mm | 14.2% |  | 14 mm |  | 12.3 mm | 10.5 mm | 6.7% | 20.2% |  | 11.2 mm | 11.4 mm
6 | Cc1cc(=O)oc2cc(OC(=O)CNc3ccccc3)ccc12 | 10.4 mm |  | 24% |  | 29.4% |  | 10.7% |  | 10.4 mm |  | 12.6 mm | 10.2 mm | 13.7% | 30.8% | 11.8 mm |  | 
7 | CN[C@H](CC(C)C)C(=O)N[C@H]1C(=O)N[C@@H](CC(N)=O)C(=O)N[C@H]2C(=O)N[C@H]3C(=O)N[C@H](C(=O)N[C@H](C(=O)O)c4cc(O)cc(O)c4-c4cc3ccc4O)[C@H](O)c3ccc(c(Cl)c3)Oc3cc2cc(c3O[C@@H]2O[C@H](CO)[C@@H](O)[C@H](O)[C@H]2O[C@H]2C[C@](C)(N)[C@H](O)[C@H](C)O2)Oc2ccc(cc2Cl)[C@H]1O [VANCOMYCIN] | 14.2 mm |  |  |  |  |  |  |  |  |  | 20.1 mm |  |  |  | 18.2 mm |  | 
8 | Cc1cc(=O)oc2cc(OC(=O)CNc3ccccc3[N+](=O)[O-])ccc12 | 11.2 mm | 10.1 mm | 28% | 10.1 mm | 16.6% |  | 21.4% | 10.4 mm |  |  | 13.7 mm |  | 15.2% | 15.9% | 12.4 mm |  | 
9 | Cc1cc(=O)oc2cc(OC(=O)CNc3ccc([N+](=O)[O-])cc3)ccc12 | 10.2 mm |  | 28% | 14.2 mm | 17.9% | 11.4 mm | 12.5% | 10.2 mm | 16.9 mm |  | 13.4 mm |  | 23.7% | 20.2% | 12.1 mm | 12.2 mm | 10.2 mm
